Assay results from ChEMBL document CHEMBL1136933 (J Med Chem, 2009).
Activity calls are given as the source filed them. The calls are words filed in the database; no cut-off is given here.

Columns and labels:
[1] = molecular target: T1, Muscarinic acetylcholine receptor M1 (Rattus norvegicus) (UniProt P08482); assay: Activation of rat muscarinic M1 receptor expressed in CHO cells co-expressing Gq protein assessed as potentiation of acetylcholine-induced intracellular Ca2+ mobilization at 30 uM relative to acetylcholine; type: functional, cell-based
T1 sequence (whole entry): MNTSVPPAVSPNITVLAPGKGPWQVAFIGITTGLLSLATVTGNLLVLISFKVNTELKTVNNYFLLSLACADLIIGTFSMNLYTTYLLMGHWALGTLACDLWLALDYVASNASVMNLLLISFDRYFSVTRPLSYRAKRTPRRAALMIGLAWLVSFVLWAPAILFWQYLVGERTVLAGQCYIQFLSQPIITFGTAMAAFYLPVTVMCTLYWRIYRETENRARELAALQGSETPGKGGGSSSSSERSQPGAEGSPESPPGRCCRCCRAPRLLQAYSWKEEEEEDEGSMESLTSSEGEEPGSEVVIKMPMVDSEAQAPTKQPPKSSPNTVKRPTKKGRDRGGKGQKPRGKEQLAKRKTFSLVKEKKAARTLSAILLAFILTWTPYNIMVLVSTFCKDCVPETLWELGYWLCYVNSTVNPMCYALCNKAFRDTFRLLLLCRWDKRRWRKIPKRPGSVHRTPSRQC

[2] = Tmax in Sprague-Dawley rat plasma at 10 mg/kg, ip; type: ADME, organism-based; parameters: dose 10 mg/kg, route intraperitoneal
Outline: (§1)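 Male Sprague-Dawley rats (225-250 g) dosed ip at 10 mg/kg as a 5 mg/ml micro-suspension in 10% Tween 80 in sterile water. Plasma and brain sampled at 0.5, 1, 3 and 6 h, three animals per time point. Quantified by protein precipitation and LC-MS/MS against an internal standard. Brain values corrected for residual blood. PK parameters derived by noncompartmental analysis.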

[3] = Cmax in Sprague-Dawley rat brain at 10 mg/kg, ip within 1 hr; type: ADME, organism-based; parameters: dose 10 mg/kg, route intraperitoneal; outline: as §1
[4] = molecular target: T2, Muscarinic acetylcholine receptor M5 (Homo sapiens) (UniProt P08912); assay: Activation of human muscarinic M5 receptor expressed in CHO cells coexpressing Gq protein assessed as increase in acetylcholine affinity at 30 uM by [3H]NMS competition binding assay relative to control; type: cell-based
T2 sequence (whole entry): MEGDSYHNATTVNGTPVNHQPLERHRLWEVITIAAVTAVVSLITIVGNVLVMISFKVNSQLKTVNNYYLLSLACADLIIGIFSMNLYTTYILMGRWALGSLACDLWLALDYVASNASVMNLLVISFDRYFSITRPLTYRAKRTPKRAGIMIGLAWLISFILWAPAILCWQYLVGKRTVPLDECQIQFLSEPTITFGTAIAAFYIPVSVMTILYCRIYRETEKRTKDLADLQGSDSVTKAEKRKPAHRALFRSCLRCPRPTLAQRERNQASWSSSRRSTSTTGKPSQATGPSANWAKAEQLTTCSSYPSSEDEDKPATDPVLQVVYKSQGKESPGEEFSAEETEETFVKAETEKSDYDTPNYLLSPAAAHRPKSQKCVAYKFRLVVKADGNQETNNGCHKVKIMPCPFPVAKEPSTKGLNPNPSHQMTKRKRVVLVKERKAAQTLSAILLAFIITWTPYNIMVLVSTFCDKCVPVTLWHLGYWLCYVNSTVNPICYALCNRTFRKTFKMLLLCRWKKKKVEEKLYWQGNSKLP

[5] = Elimination half life in Sprague-Dawley rat brain at 10 mg/kg, ip; type: ADME, organism-based; parameters: dose 10 mg/kg, route intraperitoneal; details: read-out: beta t1/2 (converted); outline: as §1
[6] = molecular target: T3, Muscarinic acetylcholine receptor M2 (Rattus norvegicus) (UniProt P10980); assay: Activation of rat muscarinic M2 receptor expressed in CHO cells coexpressing chimeric Gqi5 protein assessed as potentiation of acetylcholine-induced intracellular Ca2+ mobilization up to 30 uM; type: functional, cell-based
T3 sequence (whole entry): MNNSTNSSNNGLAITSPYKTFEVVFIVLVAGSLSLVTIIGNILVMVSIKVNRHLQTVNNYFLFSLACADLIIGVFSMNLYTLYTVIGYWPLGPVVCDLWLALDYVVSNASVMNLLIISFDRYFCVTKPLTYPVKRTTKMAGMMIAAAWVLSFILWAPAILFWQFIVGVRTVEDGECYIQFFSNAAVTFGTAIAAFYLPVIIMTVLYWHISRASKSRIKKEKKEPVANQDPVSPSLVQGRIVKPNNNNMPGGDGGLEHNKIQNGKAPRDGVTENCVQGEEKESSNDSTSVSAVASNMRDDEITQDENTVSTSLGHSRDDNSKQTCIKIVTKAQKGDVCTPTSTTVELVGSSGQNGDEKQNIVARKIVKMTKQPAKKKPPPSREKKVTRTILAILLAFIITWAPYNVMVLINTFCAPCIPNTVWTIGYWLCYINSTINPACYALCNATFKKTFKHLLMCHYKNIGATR

[7] = Ratio of AUC (0 to 6 hrs) in Sprague-Dawley rat brain to AUC (0 to 6 hrs) in Sprague-Dawley rat plasma at 10 mg/kg, ip; type: ADME, organism-based; parameters: dose 10 mg/kg, route intraperitoneal; outline: as §1
[8] = AUC (0 to 6 hrs) in Sprague-Dawley rat plasma at 10 mg/kg, ip; type: ADME, organism-based; parameters: time < 6 hr, dose 10 mg/kg, route intraperitoneal; outline: as §1
[9] = Selectivity ratio of EC50 for rat muscarinic M4 receptor to EC50 for human muscarinic M5 receptor

With `COc1ccc(CN2C(=O)C(=O)c3cc(OC(F)(F)F)ccc32)cc1` as the compound, how does the %max [1] read?
Its %max is 12.7%.

And the Tmax [2]?
Its Tmax is 1 h.

And the Cmax [3]?
The Cmax was 0.0431 µg/mL.

What about the fold change (FC) [4] of the same compound?
Its fold change (FC) is 10.

What about the half-life [5] of the same compound?
The half-life was 3.69 h.

And the Activity [6]?
The Activity was “inactive”.

What about the “Ratio AUC” value [7] of the same compound?
Its value is 0.25.

What about the AUC(0-t) at 6 h [8] of the same compound?
Its AUC(0-t) at 6 h is 0.621 µg·h/mL.

And the Ratio EC50 [9]?
The Ratio EC50 was > 30.
